Measurements from ChEMBL document CHEMBL5696444 (Nat Commun, 2017).
The source made the active and inactive calls. The rule behind the calls is not given here.

How the values were obtained:
[1] = biological target: Dual specificity protein kinase CLK1 (Homo sapiens) (UniProt P49759); test: Inhibition of CLK (unknown origin) in human MDA-MB-468 cells assessed as SRSF4 phosphorylation level incubated for 3 hrs by immunoblot analysis; format: cell-based
[2] = tested on: HCT-116; test: Induction of cell cycle arrest in human HCT-116 cells assessed as G0/G1 phase at 1 uM incubated for 24 hrs by flow cytometry analysis (Rvb=35.7%); format: functional
[3] = biological target: Death-associated protein kinase 1 (Homo sapiens) (UniProt P53355); test: Inhibition of DAPK1 (unknown origin) at 1000 nM in the presence of ATP by Kinome scan method relative to control
[4] = biological target: Cyclin-dependent kinase 5/CDK5 activator 1 (Homo sapiens) (UniProt Q00535+Q15078); test: Inhibition of CDK5/p25 (unknown origin) at 100 nM in the presence of ATP by Kinome scan method relative to control; format: protein-complex assay
[5] = biological target: SRSF protein kinase 2 (Homo sapiens) (UniProt P78362); test: Inhibition of SRPK2 (unknown origin) at 123 nM in the presence of ATP by Kinome scan method relative to control; settings: time > 6.0 hrs
[6] = species on record: Homo sapiens; test: Inhibition of CDK2/cyclin A (unknown origin) at 100 nM in the presence of ATP by Kinome scan method relative to control
[7] = biological target: Mitogen-activated protein kinase 11 (Homo sapiens) (UniProt Q15759); test: Inhibition of MAPK11 (unknown origin) at 1000 nM in the presence of ATP by Kinome scan method relative to control
[8] = biological target: Proto-oncogene tyrosine-protein kinase ROS (Homo sapiens) (UniProt P08922); test: Inhibition of ROS1 (unknown origin) at 100 nM in the presence of ATP by Kinome scan method relative to control
[9] = biological target: RAC-alpha serine/threonine-protein kinase (Homo sapiens) (UniProt P31749); test: Inhibition of AKT1 (unknown origin) at 100 nM in the presence of ATP by Kinome scan method relative to control
[10] = biological target: Proto-oncogene tyrosine-protein kinase Src (Homo sapiens) (UniProt P12931); test: Inhibition of SRC (unknown origin) at 1000 nM in the presence of ATP by Kinome scan method relative to control
[11] = biological target: Dual specificity protein kinase CLK1 (Homo sapiens) (UniProt P49759); test: Inhibition of CLK (unknown origin) in human MDA-MB-468 cells assessed as SRSF6 phosphorylation level incubated for 3 hrs by immunoblot analysis; format: cell-based
[12] = biological target: Serine/threonine-protein kinase Nek1 (Homo sapiens) (UniProt Q96PY6); test: Inhibition of NEK1 (unknown origin) at 100 nM in the presence of ATP by Kinome scan method relative to control
[13] = biological target: Mitogen-activated protein kinase 3 (Homo sapiens) (UniProt P27361); test: Inhibition of MAPK3 (unknown origin) at 100 nM in the presence of ATP by Kinome scan method relative to control
[14] = tested on: HCT-116; test: Induction of cell cycle arrest in human HCT-116 cells assessed as G0/G1 phase at 0.1 uM incubated for 24 hrs by flow cytometry analysis (Rvb=35.7%); format: functional
[15] = biological target: Homeodomain-interacting protein kinase 1 (Homo sapiens) (UniProt Q86Z02); test: Inhibition of HIPK1 (unknown origin) at 100 nM in the presence of ATP by Kinome scan method relative to control
[16] = biological target: Mitogen-activated protein kinase 1 (Homo sapiens) (UniProt P28482); test: Inhibition of MAPK1 (unknown origin) at 1000 nM in the presence of ATP by Kinome scan method relative to control
[17] = biological target: Interleukin-1 receptor-associated kinase 4 (Homo sapiens) (UniProt Q9NWZ3); test: Inhibition of IRAK4 (unknown origin) at 100 nM in the presence of ATP by Kinome scan method relative to control
[18] = biological target: Dual specificity protein kinase CLK2 (Homo sapiens, UniProt P49760); test: Inhibition of N-terminal FLAG-tagged human CLK2 at 123 nM in the presence of ATP by Kinome scan method relative to control; settings: time > 6.0 hrs
[19] = biological target: Casein kinase I isoform delta (Homo sapiens) (UniProt P48730); test: Inhibition of CSNK1D (unknown origin) at 100 nM in the presence of ATP by Kinome scan method relative to control
[20] = tested on: HCT-116; test: Induction of cell cycle arrest in human HCT-116 cells assessed as S phase at 0.1 uM incubated for 6 hrs by flow cytometry analysis (Rvb=39.3%); format: functional
[21] = tested on: HCT-116; test: Induction of cell cycle arrest in human HCT-116 cells assessed as G2/M phase at 0.5 uM incubated for 24 hrs by flow cytometry analysis (Rvb=17.9%); format: functional
[22] = biological target: AMP-activated protein kinase (AMPK) alpha-1/beta-1/gamma-1 (Homo sapiens) (UniProt P54619+Q9Y478+Q13131); test: Inhibition of AMPK A1/B1/G1 (unknown origin) at 100 nM in the presence of ATP by Kinome scan method relative to control; format: protein-complex assay
[23] = tested on: HCT-116; test: Induction of cell cycle arrest in human HCT-116 cells assessed as sub G0/G1 phase at 0.5 uM incubated for 6 hrs by flow cytometry analysis (Rvb=1.6%); format: functional
[24] = biological target: Mast/stem cell growth factor receptor Kit (Homo sapiens) (UniProt P10721); test: Inhibition of KIT (unknown origin) at 100 nM in the presence of ATP by Kinome scan method relative to control
[25] = biological target: Proto-oncogene tyrosine-protein kinase Src (Homo sapiens) (UniProt P12931); test: Inhibition of SRC (unknown origin) at 100 nM in the presence of ATP by Kinome scan method relative to control
[26] = tested on: HCT-116; test: Induction of apoptosis in human HCT-116 cells assessed as necrosis cells at 1 uM incubated for > 6 hrs by annexin V/PI staining based analysis (Rvb=0.55%); format: functional
[27] = biological target: Inhibitor of nuclear factor kappa-B kinase subunit beta (Homo sapiens) (UniProt O14920); test: Inhibition of IKBKB (unknown origin) at 100 nM in the presence of ATP by Kinome scan method relative to control
[28] = biological target: Dual specificity protein kinase CLK1 (Homo sapiens) (UniProt P49759); test: Inhibition of CLK (unknown origin) in human HCT-116 cells assessed as induction in alternative splicing effect in S6K canonical isoform incubated for 6 hrs by RT-PCR analysis; format: cell-based; settings: dose 0.2-5 µM
How it was run: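 Cells exposed to graded T3 concentrations for 6 h (chosen to avoid cytotoxicity), with a DMSO vehicle control. Total RNA was reverse-transcribed with oligo-dT primers. Targeted splice or conjoined-gene products were quantified by real-time qPCR or by targeted next-generation sequencing. Conjoined-gene isoform expression was normalized to a sequenced housekeeping gene.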

[29] = biological target: Ephrin type-A receptor 2 (Homo sapiens) (UniProt P29317); test: Inhibition of EPHA2 (unknown origin) at 1000 nM in the presence of ATP by Kinome scan method relative to control
[30] = biological target: Dual specificity mitogen-activated protein kinase kinase 2 (Homo sapiens) (UniProt P36507); test: Inhibition of MAP2K2 (unknown origin) at 1000 nM in the presence of ATP by Kinome scan method relative to control

Sequence of Dual specificity protein kinase CLK1 (Homo sapiens) (P49759 whole entry, looked up, canonical isoform): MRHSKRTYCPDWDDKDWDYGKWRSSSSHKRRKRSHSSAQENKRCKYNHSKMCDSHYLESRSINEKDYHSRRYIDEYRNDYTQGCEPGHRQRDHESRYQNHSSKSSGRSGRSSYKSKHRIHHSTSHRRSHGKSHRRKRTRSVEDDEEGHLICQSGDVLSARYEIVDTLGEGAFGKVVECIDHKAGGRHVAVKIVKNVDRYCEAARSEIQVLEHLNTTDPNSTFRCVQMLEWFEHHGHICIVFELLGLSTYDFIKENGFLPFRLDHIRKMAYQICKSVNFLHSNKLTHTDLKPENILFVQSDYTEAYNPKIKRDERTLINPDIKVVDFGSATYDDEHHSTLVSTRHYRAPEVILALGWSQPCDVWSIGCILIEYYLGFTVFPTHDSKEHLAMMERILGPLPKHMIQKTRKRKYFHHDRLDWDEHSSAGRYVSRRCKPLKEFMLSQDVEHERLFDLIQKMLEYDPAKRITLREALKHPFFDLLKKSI
Sequence of Proto-oncogene tyrosine-protein kinase Src (Homo sapiens) (P12931 2-536 limits assumed): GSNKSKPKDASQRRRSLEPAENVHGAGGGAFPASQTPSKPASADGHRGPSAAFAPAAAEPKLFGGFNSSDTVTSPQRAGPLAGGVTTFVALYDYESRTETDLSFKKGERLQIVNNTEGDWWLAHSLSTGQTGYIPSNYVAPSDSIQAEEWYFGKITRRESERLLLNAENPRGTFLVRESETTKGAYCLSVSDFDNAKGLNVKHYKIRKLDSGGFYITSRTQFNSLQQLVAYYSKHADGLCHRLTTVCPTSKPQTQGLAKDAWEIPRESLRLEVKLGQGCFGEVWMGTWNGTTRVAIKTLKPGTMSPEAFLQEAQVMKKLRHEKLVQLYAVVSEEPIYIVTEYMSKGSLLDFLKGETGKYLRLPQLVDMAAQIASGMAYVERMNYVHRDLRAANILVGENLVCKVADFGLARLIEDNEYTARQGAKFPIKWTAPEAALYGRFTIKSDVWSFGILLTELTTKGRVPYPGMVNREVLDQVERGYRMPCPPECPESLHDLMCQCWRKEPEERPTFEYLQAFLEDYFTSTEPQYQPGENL
Sequence of Dual specificity protein kinase CLK2 (P49760 whole entry, looked up, canonical isoform): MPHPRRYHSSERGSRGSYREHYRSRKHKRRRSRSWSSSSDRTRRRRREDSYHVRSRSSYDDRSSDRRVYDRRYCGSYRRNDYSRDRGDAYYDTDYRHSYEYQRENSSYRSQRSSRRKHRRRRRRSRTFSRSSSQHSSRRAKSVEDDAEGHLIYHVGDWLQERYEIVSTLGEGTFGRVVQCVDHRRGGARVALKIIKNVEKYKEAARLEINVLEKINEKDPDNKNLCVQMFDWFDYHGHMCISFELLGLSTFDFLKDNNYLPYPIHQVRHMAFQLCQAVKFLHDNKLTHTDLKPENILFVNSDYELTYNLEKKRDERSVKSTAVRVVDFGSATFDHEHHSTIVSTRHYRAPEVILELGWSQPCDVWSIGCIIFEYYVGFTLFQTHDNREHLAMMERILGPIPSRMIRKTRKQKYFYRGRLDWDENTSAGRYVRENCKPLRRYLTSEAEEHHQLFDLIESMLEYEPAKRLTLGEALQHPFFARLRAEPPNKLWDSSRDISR
Sequence of Interleukin-1 receptor-associated kinase 4 (Homo sapiens) (Q9NWZ3 whole entry): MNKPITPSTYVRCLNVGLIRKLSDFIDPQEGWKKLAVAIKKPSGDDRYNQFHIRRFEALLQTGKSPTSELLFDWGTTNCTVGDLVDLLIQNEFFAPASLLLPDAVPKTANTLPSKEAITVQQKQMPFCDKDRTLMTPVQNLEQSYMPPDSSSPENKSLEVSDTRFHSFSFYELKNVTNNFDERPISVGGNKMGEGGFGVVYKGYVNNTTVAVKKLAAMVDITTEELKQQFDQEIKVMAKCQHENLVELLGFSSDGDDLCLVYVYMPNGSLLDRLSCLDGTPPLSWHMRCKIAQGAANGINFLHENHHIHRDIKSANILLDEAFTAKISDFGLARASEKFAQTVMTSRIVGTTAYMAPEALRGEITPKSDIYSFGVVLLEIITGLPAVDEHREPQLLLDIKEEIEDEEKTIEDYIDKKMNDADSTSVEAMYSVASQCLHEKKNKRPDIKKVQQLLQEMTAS
Sequence of Homeodomain-interacting protein kinase 1 (Homo sapiens) (Q86Z02 whole entry, looked up): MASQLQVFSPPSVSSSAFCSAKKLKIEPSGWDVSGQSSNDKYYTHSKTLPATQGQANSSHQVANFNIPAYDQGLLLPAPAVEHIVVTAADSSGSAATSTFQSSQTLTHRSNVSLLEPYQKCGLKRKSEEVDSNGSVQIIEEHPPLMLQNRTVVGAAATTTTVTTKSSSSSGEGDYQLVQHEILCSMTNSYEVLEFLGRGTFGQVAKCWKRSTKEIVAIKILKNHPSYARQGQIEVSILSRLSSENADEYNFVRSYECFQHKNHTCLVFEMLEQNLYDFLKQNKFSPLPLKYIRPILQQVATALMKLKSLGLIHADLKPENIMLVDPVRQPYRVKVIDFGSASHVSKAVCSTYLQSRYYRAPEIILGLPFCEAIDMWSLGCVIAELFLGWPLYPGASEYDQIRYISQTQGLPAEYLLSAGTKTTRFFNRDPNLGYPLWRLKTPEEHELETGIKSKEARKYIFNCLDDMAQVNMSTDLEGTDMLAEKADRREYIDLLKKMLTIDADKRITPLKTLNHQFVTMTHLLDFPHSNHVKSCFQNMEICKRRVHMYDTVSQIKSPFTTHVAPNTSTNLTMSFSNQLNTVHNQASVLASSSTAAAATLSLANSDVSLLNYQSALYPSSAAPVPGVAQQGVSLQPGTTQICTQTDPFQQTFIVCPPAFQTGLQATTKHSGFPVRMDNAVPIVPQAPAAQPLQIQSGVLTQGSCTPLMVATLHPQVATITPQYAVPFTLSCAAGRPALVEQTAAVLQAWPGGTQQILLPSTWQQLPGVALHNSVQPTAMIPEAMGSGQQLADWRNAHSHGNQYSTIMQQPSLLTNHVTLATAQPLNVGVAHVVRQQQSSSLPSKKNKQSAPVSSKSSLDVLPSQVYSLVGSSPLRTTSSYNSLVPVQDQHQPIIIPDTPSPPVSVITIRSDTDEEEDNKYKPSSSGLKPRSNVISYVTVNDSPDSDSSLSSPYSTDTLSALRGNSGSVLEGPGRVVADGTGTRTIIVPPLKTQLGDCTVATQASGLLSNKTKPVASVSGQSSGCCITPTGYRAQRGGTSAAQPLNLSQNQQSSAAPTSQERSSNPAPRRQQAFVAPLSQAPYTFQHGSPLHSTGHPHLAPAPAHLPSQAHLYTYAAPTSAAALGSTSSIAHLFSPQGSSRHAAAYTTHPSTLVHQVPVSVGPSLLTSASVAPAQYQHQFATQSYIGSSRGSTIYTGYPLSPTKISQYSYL
Sequence of AMP-activated protein kinase (AMPK) alpha-1/beta-1/gamma-1 (Homo sapiens) (P54619 whole entry): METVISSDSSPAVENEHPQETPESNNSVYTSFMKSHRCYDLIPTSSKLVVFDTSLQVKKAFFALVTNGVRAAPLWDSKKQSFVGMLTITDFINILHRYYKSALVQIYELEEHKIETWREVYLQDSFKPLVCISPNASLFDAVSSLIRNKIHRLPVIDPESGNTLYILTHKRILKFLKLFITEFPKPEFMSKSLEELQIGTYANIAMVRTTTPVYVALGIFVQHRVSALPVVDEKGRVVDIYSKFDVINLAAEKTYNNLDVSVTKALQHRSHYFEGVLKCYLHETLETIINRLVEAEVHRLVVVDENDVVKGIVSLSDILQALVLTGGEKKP
Sequence of AMP-activated protein kinase (AMPK) alpha-1/beta-1/gamma-1 (Homo sapiens) (Q13131 whole entry partner): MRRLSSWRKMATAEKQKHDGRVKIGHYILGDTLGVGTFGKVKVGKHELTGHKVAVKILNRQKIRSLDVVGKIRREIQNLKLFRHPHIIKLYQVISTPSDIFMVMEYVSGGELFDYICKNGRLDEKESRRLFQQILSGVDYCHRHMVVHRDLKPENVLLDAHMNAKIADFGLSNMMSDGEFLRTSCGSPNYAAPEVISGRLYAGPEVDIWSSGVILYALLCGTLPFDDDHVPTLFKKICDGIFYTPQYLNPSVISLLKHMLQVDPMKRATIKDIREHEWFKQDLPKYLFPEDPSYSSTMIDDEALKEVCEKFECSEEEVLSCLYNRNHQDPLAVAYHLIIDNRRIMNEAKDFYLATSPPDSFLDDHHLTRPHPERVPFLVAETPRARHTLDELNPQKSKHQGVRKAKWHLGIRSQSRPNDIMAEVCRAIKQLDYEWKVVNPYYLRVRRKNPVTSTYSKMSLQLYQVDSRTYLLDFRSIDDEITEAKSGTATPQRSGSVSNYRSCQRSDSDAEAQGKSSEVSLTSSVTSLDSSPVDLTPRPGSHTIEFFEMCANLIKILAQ
Sequence of AMP-activated protein kinase (AMPK) alpha-1/beta-1/gamma-1 (Homo sapiens) (Q9Y478 2-270 partner limits assumed): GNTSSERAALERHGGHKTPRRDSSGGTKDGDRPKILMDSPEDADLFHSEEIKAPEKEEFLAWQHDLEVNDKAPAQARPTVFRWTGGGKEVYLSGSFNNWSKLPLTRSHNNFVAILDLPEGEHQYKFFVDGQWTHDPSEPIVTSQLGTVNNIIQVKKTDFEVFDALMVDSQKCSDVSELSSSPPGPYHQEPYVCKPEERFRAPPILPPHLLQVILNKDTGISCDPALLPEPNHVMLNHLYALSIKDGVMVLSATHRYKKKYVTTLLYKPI
Sequence of Cyclin-dependent kinase 5/CDK5 activator 1 (Homo sapiens) (Q00535 whole entry): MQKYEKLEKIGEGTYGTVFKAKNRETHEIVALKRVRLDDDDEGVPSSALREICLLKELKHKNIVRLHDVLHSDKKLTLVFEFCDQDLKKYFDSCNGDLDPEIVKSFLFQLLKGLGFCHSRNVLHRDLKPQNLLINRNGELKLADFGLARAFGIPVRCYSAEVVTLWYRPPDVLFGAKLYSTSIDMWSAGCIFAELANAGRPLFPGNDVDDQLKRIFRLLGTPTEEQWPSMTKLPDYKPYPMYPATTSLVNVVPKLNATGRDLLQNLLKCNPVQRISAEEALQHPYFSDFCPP
Sequence of Cyclin-dependent kinase 5/CDK5 activator 1 (Homo sapiens) (Q15078 99-307 partner limits assumed): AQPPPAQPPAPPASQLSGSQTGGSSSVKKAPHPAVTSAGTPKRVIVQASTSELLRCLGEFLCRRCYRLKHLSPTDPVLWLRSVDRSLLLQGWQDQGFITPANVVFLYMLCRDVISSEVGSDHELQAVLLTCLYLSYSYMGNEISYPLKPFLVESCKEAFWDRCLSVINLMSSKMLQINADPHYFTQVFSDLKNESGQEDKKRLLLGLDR

**Q.** For CN1CCN(C(=O)C(C)(C)c2ccc(C(=O)Nc3cn4cc(-c5ccncc5)ccc4n3)cc2)CC1 [T3-CLK], which inhibition [1] is on record?
**A.** Its inhibition is “Active”.

**Q.** And the Activity [2]?
**A.** The Activity was 7.3%.

**Q.** And the inhibition [3]?
**A.** The inhibition was -6%.

**Q.** What about the inhibition [4] of the same compound?
**A.** The inhibition was 2%.

**Q.** And the inhibition [5]?
**A.** The inhibition was 2%.

**Q.** What about the inhibition [6] of the same compound?
**A.** The inhibition was 0%.

**Q.** What about the inhibition [7] of the same compound?
**A.** The inhibition was 1%.

**Q.** What about the inhibition [8] of the same compound?
**A.** The inhibition was -4%.

**Q.** And the inhibition [9]?
**A.** The inhibition was -8%.

**Q.** What about the inhibition [10] of the same compound?
**A.** The inhibition was 47%.

**Q.** What about the inhibition [11] of the same compound?
**A.** The inhibition was “Active”.

**Q.** What about the inhibition [12] of the same compound?
**A.** The inhibition was 4%.

**Q.** What about the inhibition [13] of the same compound?
**A.** Its inhibition is 6%.

**Q.** What about the Activity [14] of the same compound?
**A.** Its Activity is 38.7%.

**Q.** And the inhibition [15]?
**A.** The inhibition was -1%.

**Q.** And the inhibition [16]?
**A.** The inhibition was 4%.

**Q.** And the inhibition [17]?
**A.** Its inhibition is 25%.

**Q.** What about the inhibition [18] of the same compound?
**A.** Its inhibition is 92%.

**Q.** What about the inhibition [19] of the same compound?
**A.** Its inhibition is -3%.

**Q.** What about the Activity [20] of the same compound?
**A.** Its Activity is 45.5%.

**Q.** What about the Activity [21] of the same compound?
**A.** Its Activity is 68.1%.

**Q.** What about the inhibition [22] of the same compound?
**A.** The inhibition was -2%.

**Q.** And the Activity [23]?
**A.** Its Activity is 1.6%.

**Q.** What about the inhibition [24] of the same compound?
**A.** Its inhibition is 11%.

**Q.** What about the inhibition [25] of the same compound?
**A.** Its inhibition is 13%.

**Q.** What about the Activity [26] of the same compound?
**A.** Its Activity is 0.73%.

**Q.** What about the inhibition [27] of the same compound?
**A.** Its inhibition is -6%.

**Q.** What about the inhibition [28] of the same compound?
**A.** Its inhibition is “Dose-Dependent Effect”.

**Q.** What about the inhibition [29] of the same compound?
**A.** The inhibition was -6%.

**Q.** And the inhibition [30]?
**A.** Its inhibition is 14%.
